Laboratory results as given in ChEMBL document CHEMBL5252656, “Cyclic Peptidic Furin Inhibitors Developed by Combinatorial Chemistry” (ACS Med Chem Lett, 2023).
Active and inactive are the calls of the source. The calls are words filed in the database; no cut-off is given here. Bridge positions count the residues as written; N and C are the ends. Peptide text beside a SMILES is read from it.

Assays:
Furin (Homo sapiens) [1] = biological target: Furin (Homo sapiens) (UniProt P09958); test: Inhibition of human furin in human PANC-1 cells assessed as release of fluorescent AMC using Pyr-Arg-Thr-Arg-AMC as substrate preincubated for 30 mins followed by substrate addition by plate reader analysis; format: cell-based; parameters: concentration or dose not given beside the values
Summary of the method: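 PANC-1 lysate (DMEM/10% FBS culture, protease-inhibitor cocktail extraction) was diluted 10-fold in 100 mM HEPES, 1 mM CaCl2, pH 7.5, then warmed 15 min at 37 °C. Peptide (100 μM final) was added for 30 min at 37 °C, then Pyr-RTR-AMC substrate (100 μM final). AMC release was monitored over time; % inhibition relative to no-inhibitor control.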

[2] = Stability in human serum assessed as parent compound remaining at 1.54 mM and measured after 24 hrs by RP-HPLC analysis; format: ADME, cell-free
Summary of the method: (§1)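 Peptide stock (1.54 mM) was diluted 10-fold into human serum and held at 37 °C. Samples were taken at 0, 1, 2, 3, 5 and 24 h, precipitated with equal volume acetonitrile and centrifuged 10 min. Supernatant was analysed by RP-HPLC (C18, 10–90% B over 40 min) and MALDI-TOF MS.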

[3] = biological target: T1, Transmembrane protease serine 6 (Homo sapiens) (UniProt Q8IU80); test: Inhibition of recombinant human matriptase 2 using Boc-Gln-Ala-Arg-AMC as substrate at 3.85 to 385 nM preincubated for 30 mins followed by substrate addition and measured for 40 mins by microplate reader method; settings: dose 3.85-385 nM, time 70.0 min
T1 sequence (whole entry): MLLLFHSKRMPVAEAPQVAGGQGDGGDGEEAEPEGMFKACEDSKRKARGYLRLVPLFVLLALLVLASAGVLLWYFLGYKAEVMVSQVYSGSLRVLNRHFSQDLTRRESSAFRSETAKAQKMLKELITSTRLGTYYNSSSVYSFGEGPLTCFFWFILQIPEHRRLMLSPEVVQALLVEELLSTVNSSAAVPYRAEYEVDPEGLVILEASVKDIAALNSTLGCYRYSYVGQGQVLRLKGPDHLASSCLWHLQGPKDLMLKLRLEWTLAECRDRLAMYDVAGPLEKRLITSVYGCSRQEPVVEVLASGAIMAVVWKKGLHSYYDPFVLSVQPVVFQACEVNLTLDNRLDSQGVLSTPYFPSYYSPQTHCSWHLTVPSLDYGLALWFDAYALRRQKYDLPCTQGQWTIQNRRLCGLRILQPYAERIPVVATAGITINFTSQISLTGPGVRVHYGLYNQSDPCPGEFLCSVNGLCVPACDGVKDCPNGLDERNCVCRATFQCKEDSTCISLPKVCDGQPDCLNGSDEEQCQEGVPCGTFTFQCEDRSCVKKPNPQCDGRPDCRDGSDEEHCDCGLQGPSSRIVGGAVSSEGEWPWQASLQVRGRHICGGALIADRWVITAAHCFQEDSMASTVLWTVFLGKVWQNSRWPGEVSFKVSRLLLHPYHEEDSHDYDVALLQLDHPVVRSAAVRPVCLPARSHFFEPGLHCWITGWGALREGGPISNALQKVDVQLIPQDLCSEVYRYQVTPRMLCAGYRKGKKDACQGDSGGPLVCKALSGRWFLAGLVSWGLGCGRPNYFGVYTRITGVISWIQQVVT
Summary of the method: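 Recombinant human matriptase-2 (1.51 U/mL) in 50 mM Tris-Cl pH 8.3, 150 mM NaCl, 0.01% Triton X-100 was preincubated with compound 30 min at 37 °C. Boc-QAR-AMC (5 μM final) was then added; fluorescence (ex 380/em 450 nm) read ≥40 min. % inhibition vs no-inhibitor control.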

Furin (Homo sapiens) [4] = biological target: Furin (Homo sapiens) (UniProt P09958); test: Inhibition of human furin in human PANC-1 cells assessed as release of fluorescent AMC using Pyr-Arg-Thr-Arg-AMC as substrate preincubated for 10 mins in presence of SFTI-1 then incubation with ligand for 30 mins followed by substrate addition by plate reader analysis; format: cell-based; settings: time 40.0 min
Summary of the method: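 PANC-1 cells grown in DMEM with 10% FBS and 1% P/S at 37 °C, 5% CO2. Cell lysate was prepared in protease inhibitor cocktail and diluted 10-fold in pH 7.5 HEPES/CaCl2 buffer. It was given SFTI-1 (100 μM final) for 10 min at 37 °C, then peptide (100 μM final) for 30 min, then Pyr-RTR-AMC (100 μM final). AMC release was followed; % inhibition vs no-inhibitor control.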

[5] = Stability in human serum assessed as parent compound remaining at 1.54 mM and measured after 24 hrs by MALDI-MS analysis; format: ADME, cell-free; summary of the method: as §1
Furin (Homo sapiens) [6] = biological target: Furin (Homo sapiens) (UniProt P09958); test: Inhibition of recombinant human furin using Pyr-Arg-Thr-Lys-Arg-AMC as substrate at 2.4 nM preincubated for 30 mins followed by substrate addition and measured for 40 mins by microplate reader method; settings: time 70.0 min
Furin (Homo sapiens) [7] = biological target: Furin (Homo sapiens) (UniProt P09958); test: Inhibition of recombinant human furin using Pyr-Arg-Thr-Lys-Arg-AMC as substrate at 77 nM preincubated for 30 mins followed by substrate addition and measured for 40 mins by microplate reader method; settings: time 70.0 min
Furin (Homo sapiens) [8] = biological target: Furin (Homo sapiens) (UniProt P09958); test: Inhibition of recombinant human furin using Pyr-Arg-Thr-Lys-Arg-AMC as substrate at 24 nM preincubated for 30 mins followed by substrate addition and measured for 40 mins by microplate reader method; settings: time 70.0 min

Chain of Furin (Homo sapiens) (P09958 whole entry): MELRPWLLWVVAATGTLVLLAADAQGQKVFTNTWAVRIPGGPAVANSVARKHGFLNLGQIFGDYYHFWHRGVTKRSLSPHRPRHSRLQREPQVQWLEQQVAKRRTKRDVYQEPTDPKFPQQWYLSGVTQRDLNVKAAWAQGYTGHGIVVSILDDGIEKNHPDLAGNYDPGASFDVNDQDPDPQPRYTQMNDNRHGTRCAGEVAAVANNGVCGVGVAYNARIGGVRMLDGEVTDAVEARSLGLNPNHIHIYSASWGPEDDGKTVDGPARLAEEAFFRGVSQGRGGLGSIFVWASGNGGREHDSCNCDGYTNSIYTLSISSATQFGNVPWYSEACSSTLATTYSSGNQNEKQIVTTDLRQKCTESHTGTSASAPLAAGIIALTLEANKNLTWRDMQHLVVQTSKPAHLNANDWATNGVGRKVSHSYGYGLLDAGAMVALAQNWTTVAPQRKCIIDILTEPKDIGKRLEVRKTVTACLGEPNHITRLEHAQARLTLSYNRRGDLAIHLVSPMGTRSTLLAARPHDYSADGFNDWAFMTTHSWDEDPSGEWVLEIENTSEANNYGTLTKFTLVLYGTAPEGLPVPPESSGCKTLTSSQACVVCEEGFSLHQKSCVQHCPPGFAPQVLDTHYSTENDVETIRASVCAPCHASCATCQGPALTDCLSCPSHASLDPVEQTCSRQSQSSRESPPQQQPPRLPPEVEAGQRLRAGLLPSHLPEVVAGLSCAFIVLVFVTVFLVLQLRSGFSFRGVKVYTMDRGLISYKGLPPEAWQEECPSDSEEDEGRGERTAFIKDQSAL

| Structure (SMILES) | inhibition (Furin (Homo sapiens) [1]) [%] | Stability [2] | inhibition [3] | inhibition (Furin (Homo sapiens) [4]) [%] | Stability [5] | inhibition (Furin (Homo sapiens) [6]) [%] | inhibition (Furin (Homo sapiens) [7]) [%] | inhibition (Furin (Homo sapiens) [8]) [%] |
| --- | --- | --- | --- | --- | --- | --- | --- | --- |
| CC[C@H](C)[C@@H]1NC(=O)[C@@H]2CCCN2C(=O)[C@@H]2CCCN2C(=O)[C@H]([C@@H](C)CC)NC(=O)[C@H](CO)NC(=O)[C@H](CCCCN)NC(=O)[C@H]([C@H](C)O)NC(=O)[C@@H]2CSSC[C@H](NC1=O)C(=O)N[C@@H](Cc1ccccc1)C(=O)N1CCC[C@H]1C(=O)N[C@H](C(=O)O)CC(=O)NC(=N)NCCC[C@@H](C(N)=O)C(=O)N2 | 98.4 |  |  |  |  |  |  |  |
| CC[C@H](C)[C@@H]1NC(=O)[C@@H]2CCCN2C(=O)[C@@H]2CCCN2C(=O)[C@H]([C@@H](C)CC)NC(=O)[C@H](CO)NC(=O)[C@H](CCCCN)NC(=O)[C@H](CCCCN)NC(=O)[C@@H](NC(=O)[C@H](CCCNC(=N)N)NC(=O)[C@@H](N)CCCNC(=N)N)CSSC[C@@H](C(=O)N[C@@H](Cc2ccccc2)C(N)=O)NC1=O (H-RRCKKSIPPICF-NH2; disulfide 3-11) |  |  |  |  |  | 63 | 0.2 | 6.02 |
| CC[C@H](C)[C@@H]1NC(=O)[C@@H]2CCCN2C(=O)[C@@H]2CCCN2C(=O)[C@H]([C@@H](C)CC)NC(=O)[C@H](CO)NC(=O)[C@H](CCCCN)NC(=O)[C@H](CCCCN)NC(=O)[C@@H](NC(=O)[C@H](CCCNC(=N)N)NC(=O)[C@H](CCCNC(=N)N)NC(=O)[C@@H](N)CCCNC(=N)N)CSSC[C@@H](C(=O)N[C@@H](Cc2ccccc2)C(N)=O)NC1=O (H-RRRCKKSIPPICF-NH2; disulfide 4-12) | 68.3 | Stable | inactive | 46.6 | Stable | 43.7 |  |  |
| CC[C@H](C)[C@@H]1NC(=O)[C@@H]2CCCN2C(=O)[C@@H]2CCCN2C(=O)[C@H]([C@@H](C)CC)NC(=O)[C@H](CO)NC(=O)[C@H](CCCCN)NC(=O)[C@H](CCCCN)NC(=O)[C@@H]2CSSC[C@H](NC1=O)C(=O)N[C@@H](Cc1ccccc1)C(=O)N[C@@H](CCCCN)C(=O)N[C@@H](CCCNC(=N)N)C(=O)N[C@@H](CCCNC(=N)N)C(=O)N2 (cyclo(KRRCKKSIPPICF); disulfide 4-12) | 64.8 |  | inactive | 45.9 |  | 40.2 |  |  |

Continued, values first:

| inhibition (Furin (Homo sapiens) [1]) [%] | Stability [2] | inhibition [3] | inhibition (Furin (Homo sapiens) [4]) [%] | Stability [5] | inhibition (Furin (Homo sapiens) [6]) [%] | inhibition (Furin (Homo sapiens) [7]) [%] | inhibition (Furin (Homo sapiens) [8]) [%] | Structure (SMILES) |
| --- | --- | --- | --- | --- | --- | --- | --- | --- |
| 50.4 | Stable | inactive | 34.7 | Stable |  |  |  | CC[C@H](C)[C@@H]1NC(=O)[C@@H]2CCCN2C(=O)[C@@H]2CCCN2C(=O)[C@H]([C@@H](C)CC)NC(=O)[C@H](CO)NC(=O)[C@H](CCCCN)NC(=O)[C@H](CCCCN)NC(=O)[C@@H](NC(=O)[C@H](CCCNC(=N)N)NC(=O)[C@@H](N)CCCCN)CSSC[C@@H](C(=O)N[C@@H](Cc2ccccc2)C(N)=O)NC1=O (H-KRCKKSIPPICF-NH2; disulfide 3-11) |
|  |  |  |  |  | 66.5 | 0.1 | 3.98 | CC[C@H](C)[C@@H]1NC(=O)[C@@H]2CCCN2C(=O)[C@@H]2CCCN2C(=O)[C@H]([C@@H](C)CC)NC(=O)[C@H](CO)NC(=O)[C@H](CCCCN)NC(=O)[C@H](CCCCN)NC(=O)[C@@H](NC(=O)[C@H](CCCNC(=N)N)NC(=O)[C@H](CCCNC(=N)N)NC(=O)[C@@H](N)CCCCN)CSSC[C@@H](C(=O)N[C@@H](Cc2ccccc2)C(N)=O)NC1=O (H-KRRCKKSIPPICF-NH2; disulfide 4-12) |
|  |  |  |  |  | 97.2 | 3.72 | 46.1 | CC[C@H](C)[C@@H]1NC(=O)[C@@H]2CCCN2C(=O)[C@@H]2CCCN2C(=O)[C@H]([C@@H](C)CC)NC(=O)[C@H](CO)NC(=O)[C@H](CCCCN)NC(=O)[C@H](CCCCN)NC(=O)[C@@H]2CSSC[C@H](NC1=O)C(=O)N[C@@H](Cc1ccccc1)C(=O)N[C@@H](CCCNC(=N)N)C(=O)N[C@@H](CCCNC(=N)N)C(=O)N2 (cyclo(CFRRCKKSIPPI); disulfide 1-5) |
| 58.8 |  | inactive | 45.2 |  | 34.7 |  |  | CC[C@H](C)[C@@H]1NC(=O)[C@@H]2CCCN2C(=O)[C@@H]2CCCN2C(=O)[C@H]([C@@H](C)CC)NC(=O)[C@H](CO)NC(=O)[C@H](CCCCN)NC(=O)[C@H](CCCCN)NC(=O)[C@@H]2CSSC[C@H](NC1=O)C(=O)N[C@@H](Cc1ccccc1)C(=O)N[C@@H](CCCNC(=N)N)C(=O)N[C@@H](CCCNC(=N)N)C(=O)N[C@@H](CCCNC(=N)N)C(=O)N2 (cyclo(RRRCKKSIPPICF); disulfide 4-12) |
